Experimental data published in the RNAGym collection of RNA variant scans (doi:10.1126/science.aae0568).
This sample holds only a part of the variants without activity.

B1: tRNA (parent)
chain: GUUCCGUUGGCGUAAUGGUAACGCGUCUCCCUCCUAAGGAGAAGACUGCGGGUUCGAGUCCCGUACGGAACG

Variants of: B1
Test: yeast fitness relative to wild type (ratio to wild type); higher = fitter; tRNA-Arg(CCU), competitive growth, 37 C, YPD
Summary of the method: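 Genotype frequency changes were the basis for Darwinian fitness relative to wild type. The frequencies came from 100-nucleotide paired-end sequencing of gene amplicons from the start population and each end population of pooled yeast strains with tRNA-Arg(CCU) gene variants at the native locus. Competition ran in YPD at 37°C for 24 hours in six replicates, genotypes needed ≥ 100 starting reads, and estimates < 0.5 were set to 0.5.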

Variant	yeast fitness
U3C A15G G25C C66G	≤ 0.5
C24A A43G U54C	0.606
U2A U32A G67A	≤ 0.5
C24U A57G C61G	≤ 0.5
C11U U28C A40C G50C	≤ 0.5
G12C U35C A37G G38A A45U A70G	≤ 0.5
C5G C29A G48A	≤ 0.5
G9A C22G U35C C49G G68C	≤ 0.5
U3A G23A A69C	0.571
A14U A40C A57C	≤ 0.5
C5U A36U G67A	≤ 0.5
C4G C24A C46U U64C	≤ 0.5
C5G C22U A57G	≤ 0.5
G9A G41A A69C	0.558
C5U G10C A14G C46G C62U	0.593
U2G C27U A36G	0.552
A15C A20U C31G G48C A65U	≤ 0.5
U3C C4A A36U A43U	≤ 0.5
C4A G18C C29A C31A A70C	≤ 0.5
A14C A70U	0.679
U7G A42C G44C G67C	≤ 0.5

Variant	yeast fitness
U13A C31G C34A	0.624
A21C C27G C46A C55G	≤ 0.5
A20G U26A C61G A65C	0.518
C46A U54G	0.544
C11A G17A U35G	≤ 0.5
A20C G39C C61U	≤ 0.5
U13A U32C A40C G67A	≤ 0.5
U8G G50C U64G	0.56
C4A C5A U35C G44A G48C C55G A69U	≤ 0.5
U16A G25C C46G	1.07
C4A C11G C31A A42G C66A	≤ 0.5
U2C U32A A65C	≤ 0.5
G44A U54A A70U	0.549
U3A U8C	0.925
C22U C34U C60G A69G	0.58
C4U U26G C29U U47C A65U	≤ 0.5
A20G A37G	0.718
C22A C31A	0.789
C4U G17A C34A A57U	≤ 0.5
C11G G39C U47C G68C	≤ 0.5
C4G G6A G23A A43G	≤ 0.5

Variant	yeast fitness
U3A C31U U47C	0.871
U3C C30A A40U	0.634
A15G G17A U26C C61U G67A	≤ 0.5
U26C C46G C62G G67U	≤ 0.5
G9A C30G A70U	0.57
A40G G50A U54A	0.552
C11A C34U	0.552
C4U U7A G10C C27G U32A	≤ 0.5
G23A C29U	0.923
A21C C27U G68U	0.633
C24G U26G C34A A36C	≤ 0.5
C4G C30G A69U	≤ 0.5
C31U U54G C55U	0.566
A20G C49G	0.855
A15G A45U G48A G56A	0.717
C4A C27U C33U A36U G63C	≤ 0.5
C4U G10A C49A U53A G67A	≤ 0.5
G48C U53A C61U	0.517
U7A U28A C61U U64A	≤ 0.5
U26G A65G	0.971
G9A G39A G63C	0.556

Variant	yeast fitness
C4A U19G C31G A45C C46G	0.555
U8G C22G G25A G68A	≤ 0.5
A15C C27G G39C U47A A69U	≤ 0.5
C4A C11U C27G C33A A43C C46A	≤ 0.5
A37U G44A C49U A57C C61G	≤ 0.5
G12A G18C	0.591
C4U U35A G44C	0.58
U3C U8C A14G U28G A36U C46U U47C C61U	0.553
G51U U53A	0.657
U16A C24U C55U	0.913
C11G C29G C31G A37U	0.674
C4G C55A A57U	≤ 0.5
G9A C22U C61U A70C	≤ 0.5
U19G A21U C29G A37U	≤ 0.5
U7G C30A G48A	0.673
C5U C11U U28C C34G A40G A43G C46G G52A C55U C66U	≤ 0.5
G12A A65C	0.851
A14G G17C G39A	≤ 0.5
C5G G6C U26G C61U	0.59
A20G A69G	1.04
